Source: ChEMBL document CHEMBL1671641, “1,5-benzodiazepines, a novel class of hepatitis C virus polymerase nonnucleoside inhibitors” (Antimicrob Agents Chemother, 2008)

What was measured:
HepG2 = test: (§1) Cytotoxicity against human HepG2 cells after 72 hrs by resazurin assay; assay type: cell-based; conditions: hepg2, 72 h, 72 h
How it was run: (§2)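 Cells were tested against eight serial fourfold dilutions for 72 h, at 3,000 cells/well for HEK293T and 4,000 cells/well for HepG2. Viability was read by resazurin staining. Values are means ± SD from two to eight independent experiments in quadruplicate.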

Hepatitis C virus [1] = test: Inhibition of Hepatitis C virus 1b J4 recombinant NS5B Cdelta 21 RNA dependent RNA polymerase overexpressed in Escherichia coli BL21 (DE3) assessed as [alpha-33P]UTP incorporation by RdRp primer-independent transcription assay; parameters: species or system Hepatitis C virus subtype 1b
How it was run: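 De novo (primer-independent) RdRp assay: 190 nM NS5BΔ21 (1b J4) with 86 nM HCV 3′ UTR template RNA, 0.5 mM each ATP/GTP/CTP, 10 μM UTP plus [α-³³P]UTP, in 20 mM Tris-HCl pH 7.5, 1 mM DTT, 5 mM MgCl₂, 20 mM NaCl. Incubated 2 h at room temperature, stopped with EDTA/tRNA, TCA-precipitated on filters, and scintillation-counted. Quadruplicate.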

Hepatitis C virus [2] = test: Inhibition of Hepatitis C virus 1b J4 recombinant NS5B Cdelta 21 RNA dependent RNA polymerase overexpressed in Escherichia coli BL21 (DE3) by RdRp primer-dependent transcription assay; parameters: species or system Hepatitis C virus subtype 1b
[3] = Cytotoxicity against human HuH7 cells after 5 days by resazurin assay; assay type: cell-based, Huh-7
How it was run: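 Subconfluent HCV 1b subgenomic replicon cells, 500 per well and grown without G418, were incubated for 5 days with eight serial fourfold compound dilutions. Viability was read by resazurin. Values are means ± SD from two to eight independent experiments in quadruplicate.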

MT4 [4] = test: Cytotoxicity against LTR-Luc transfected human MT4 cells […] after 3 days by ATPLite assay; assay type: cell-based; conditions: mt4, 72 h, 72 h
[5] = Cytotoxicity against CMV-Luc transfected human HuH7 cells after 5 days; assay type: cell-based, Huh-7; conditions: huh-7, 120 h, 120 h
Hepatitis C virus [6] = test: Antiviral activity against Hepatitis C virus 1b infected in human HuH7 cells assessed as inhibition of viral replication after 3 days by luciferase reporter assay; assay type: functional, organism-based, Hepacivirus hominis, genotype 1b, Huh-7; conditions: huh-7
How it was run: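 HCV 1b subgenomic luciferase reporter replicon (clone ET) cells, 2,500 per well, were exposed to a nine-point 1/4 dilution series for 3 days. Replication was read as luciferase activity. Values are means ± SD from 2 to 23 independent experiments run in quadruplicate.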

MT4 [7] = test: (§3) Cytotoxicity against human MT4 cells after 3 days by ATPLite assay; assay type: cell-based; conditions: mt4, 72 h, 72 h
How it was run: (§4)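 MT4 cells, 5,000 per well, were incubated 3 days at 37°C with eight serial fourfold compound dilutions. Cytotoxicity was read as intracellular ATP by ATPlite 1step luminescence. Values are means ± SD from two to eight independent experiments in quadruplicate.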

[8] = as §1; assay type: cell-based; conditions: HepG2 cells; how it was run: as §2
Hepatitis C virus [9] = test: Ratio of EC50 for Hepatitis C virus 796 infected in HuH7 cells to EC50 for Hepatitis C virus 796 harboring NNI H95R mutant site in NS5B infected in HuH7 cells; assay type: functional, Hepacivirus hominis, Huh-7
How it was run: (§5)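 NS5B NNI-site mutations were introduced into the genotype 1b ET subgenomic luciferase replicon by site-directed mutagenesis. RNA was made by in vitro transcription and tested in a transient-replication assay.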

Hepatitis C virus [10] = test: Ratio of EC50 for Hepatitis C virus 796 infected in HuH7 cells to EC50 for Hepatitis C virus 796 harboring NNI M423T mutant site in NS5B infected in HuH7 cells; assay type: functional, Hepacivirus hominis, Huh-7; how it was run: as §5
Hepatitis C virus [11] = test: Ratio of EC50 for Hepatitis C virus 796 infected in HuH7 cells to EC50 for Hepatitis C virus 796 harboring NNI Y448A mutant site in NS5B infected in HuH7 cells; assay type: functional, Hepacivirus hominis, Huh-7; how it was run: as §5
[12] = Cytotoxicity against human HEK293T cells after 72 hrs by resazurin assay; assay type: cell-based, HEK-293T; how it was run: as §2
Hepatitis C virus [13] = test: Ratio of EC50 for Hepatitis C virus 796 infected in HuH7 cells to EC50 for Hepatitis C virus 796 harboring NNI P495L mutant site in NS5B infected in HuH7 cells; assay type: functional, Hepacivirus hominis, Huh-7; how it was run: as §5
Hepatitis C virus [14] = test: Ratio of EC50 for Hepatitis C virus 796 infected in HuH7 cells to EC50 for Hepatitis C virus 796 harboring NNI C316Y mutant site in NS5B infected in HuH7 cells; assay type: functional, Hepacivirus hominis, Huh-7; how it was run: as §5
Translocator protein = Translocator protein (Homo sapiens, UniProt P30536); test: Inhibition of peripheral benzodiazepine BZD receptor by radioligand binding assay
Translocator protein, sequence (P30536 whole entry): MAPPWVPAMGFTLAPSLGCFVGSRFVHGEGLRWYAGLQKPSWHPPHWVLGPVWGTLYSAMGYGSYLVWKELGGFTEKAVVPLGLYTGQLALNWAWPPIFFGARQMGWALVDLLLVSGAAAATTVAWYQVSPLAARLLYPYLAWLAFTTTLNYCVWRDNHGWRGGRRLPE
How it was run: (§6)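 Radioligand binding assays for the GABA-A central BZD receptor and the peripheral BZD receptor were run as a single experiment in duplicate.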

[15] = as §3; assay type: cell-based; conditions: MT4 cells; how it was run: as §4
Hepatitis C virus [16] = test: Ratio of EC50 for Hepatitis C virus 796 infected in HuH7 cells to EC50 for Hepatitis C virus 796 harboring NNI M414Q mutant site in NS5B infected in HuH7 cells; assay type: functional, Hepacivirus hominis, Huh-7; how it was run: as §5
[17] = Inhibition of Gamma-aminobutyric acid type-A (GABAA) receptor by radioligand binding assay; how it was run: as §6

SMILES | CC50 (HepG2) [µM] | IC50 (Hepatitis C virus [1]) [µM] | IC50 (Hepatitis C virus [2]) [µM] | CC50 ([3]; huh-7, 120 h, 120 h) [µM] | CC50 (MT4 [4]) [µM] | CC50 [5] [µM] | EC50 (Hepatitis C virus [6]) [nM] | CC50 (MT4 [7]) [µM] | CC50 at 72 h [8] [µM] | fold change (FC) (Hepatitis C virus [9]) | fold change (FC) (Hepatitis C virus [10]) | fold change (FC) (Hepatitis C virus [11]) | CC50 at 72 h [12] [µM] | fold change (FC) (Hepatitis C virus [13]) | fold change (FC) (Hepatitis C virus [14]) | CC50 at 120 h ([3]; HuH7 cells) [µM] | IC50 (Translocator protein) [µM] | CC50 at 72 h [15] [µM] | fold change (FC) (Hepatitis C virus [16]) | IC50 [17] [µM]
CC(=O)N1c2cccc(O)c2NC2=C(C(=O)CC(C)(C)C2)C1c1ccc(OCc2ccccc2)cc1Cl (single isomer, unassigned; 7b) | > 25 | 18.5 | 12.5 | 23.8 | 14.4 | 10.1 | 2100 | 38.4 |  |  |  |  |  |  |  |  |  |  |  | 
CC(=O)N1c2cccc(O)c2NC2=C(C(=O)CC(C)(C)C2)C1c1ccc(OCc2ccccc2)cc1Cl (single isomer, unassigned; 7a) |  | 0.05 | 0.05 |  | 16.2 | 12.8 | 1200 |  | 31.2 | 10 | 10 | 10 | > 25 | 10 | 10 | 46.2 | > 30 | 56.5 | 10 | > 30
